The target in one series is Gamma-secretase. In words: Inhibition of Gamma-secretase in human IMR-32 cells after 2 hrs by ELISA assay. The class given is cell-based. The procedure, abridged: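 γ-Secretase came from IMR-32 cell membranes, and compound was first diluted in DMSO. Reaction at 37 °C was started with MBPC-125 Swedish substrate, run for 2 h, then stopped with SDS. Cleaved substrate was measured by Aβ40-specific ELISA. Values are means of three experiments.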

A short description of series [1]: Metabolic stability in mouse liver microsomes at 2 uM after 30 mins in presence of 1 mM UDPGA. It is filed as ADME, Microsome. Conditions: read-out: Stability; call rule not given here. Summed up: (§1)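 Glucuronidation stability: 2 µM compound incubated 30 min at 37 °C in phosphate buffer with liver microsomes (0.5 mg protein), 1 mM UDPGA, 100 mM MgCl2 and 25 µg/mL alamethicin. Read-out is percent parent compound remaining. Human or mouse microsomes per line.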

A short description of series [2]: Oxidative metabolic stability in mouse liver microsomes at 1 uM after 30 mins in presence of 1 mM NADPH. The class given is ADME, Microsome. Particulars: for remaining at 0.5 h, 1 µM: liver microsomes, read-out: Stability; for Stability: microsomes, 0.5 h, 1 µM. The procedure, abridged:
(§2)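 Oxidative stability: compound at 1 µM incubated 30 min at 37 °C in phosphate buffer with liver microsomes (0.5 mg/ml protein) plus 1 mM NADPH. Percent parent remaining reported. Human or mouse microsomes per line.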

In series [3] the test system is Mus musculus. In words: Reduction of cortical abeta40 level in FVB mouse at 3 mg/kg, po after 3 hrs. It is filed as functional. More on the design: scale not given: the % may be the effect or the level left.
Series [4] can be described thus: (§3) Oxidative metabolic stability in human liver microsomes at 1 uM after 30 mins in presence of 1 mM NADPH. The class given is ADME, Microsome. Conditions: liver microsomes, read-out: Stability. Summed up:
as §2

Series [5] in a line: Apparent permeability from apical to basolateral side in MDCK2 cells at 5 uM after 120 mins. It is filed as ADME, cell-based, Canis lupus familiaris, MDCK-II. Particulars: dog, MDCK. The procedure, abridged: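 Compound at 5 µM in mHBSS pH 7.4 applied to MDCK II cell monolayers for 120 min at 37 °C. Apical and basolateral chambers sampled and analysed by LC/MS/MS.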
Series [6] in a line: Solubility in HBSS buffer at 20 mM at pH 7.4 after 1 hr. It is filed as physicochemical. Summed up: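 20 mM DMSO stocks serially diluted in DMSO, then diluted 1:200 into HBSS pH 7.4. After 1 h incubation, plates read on a solubility scanner.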
Series [7] is described as follows: Metabolic stability in human liver microsomes at 2 uM after 30 mins in presence of 1 mM UDPGA. Particulars: read-out: Stability. It is filed as ADME, Microsome. The procedure, abridged:
as §1

In series [8] the test system is Mus musculus. In words: Reduction of cortical abeta40 level in FVB mouse at 30 mg/kg, po after 3 hrs. The class given is functional. More on the design: scale not given: the % may be the effect or the level left.
The test system of the next series is Liver microsomes. Described as §3. The class given is ADME, Microsome. Particulars: microsomes, 0.5 h, 1 µM. The procedure, abridged:
as §2

The record followed here is ChEMBL document CHEMBL1155356, “Design, synthesis, and structure-activity relationship of novel orally efficacious pyrazole/sulfonamide based dihydroquinoline gamma-secretase inhibitors” (Bioorg Med Chem Lett, 2009).

Values after ≈ are worked out from the molar mass of the structure shown.

`C[C@@H]1c2c[nH]nc2-c2cc(F)ccc2N1S(=O)(=O)c1ccc(Cl)cc1` registered an IC50 at Gamma-secretase of 0.62 nM. Further, the remaining at 0.5 h, 2 µM in series [1] was determined as 91%; in series [7], 77%. The remaining at 0.5 h, 1 µM is 7% in series [2] and 1% in series [4]. Further, the Activity in the series on Mus musculus [3] was found to be 7%; in the series with Mus musculus [8] it was 37%. For the same compound, in [5], the Papp A→B at 2 h, 5 µM is 19.8 ×10⁻⁶ cm/s. Besides, the solubility at 1 h in [6] is over 100 µM.
At Gamma-secretase, `O=S(=O)(c1ccccc1)N1c2ccccc2-c2n[nH]cc2C1C1CC1` (single isomer, unassigned; enantiomer 1) returned a half-inhibitory concentration (IC50) of 4.2 nM. The Stability result (in series [2]; in the series on Liver microsomes) was “Not Active” each time.
Turning to `O=[N+]([O-])c1ccc(S(=O)(=O)N2c3cc(F)c(F)cc3-c3n[nH]cc3C2C2CC2)cc1` (racemic), 40 nM corresponded to half-maximal inhibition on Gamma-secretase (IC50). In addition, the Stability result (in series [2]; with Liver microsomes) was “Not Active” throughout.
Compound `O=S(=O)(c1ccc(C(F)(F)F)cn1)N1c2ccc(F)cc2-c2n[nH]cc2[C@H]1C1CC1` gave an IC50 against Gamma-secretase of 0.67 nM. In addition, the remaining at 0.5 h, 2 µM in series [1] was determined as 89%; in series [7], 97%. Further, the remaining at 0.5 h, 1 µM in [2] worked out at 83%; in series [4] it was 95%. This compound also yielded an Activity in the series with Mus musculus [3] of 43%. In addition, the Papp A→B at 2 h, 5 µM in series [5] worked out at 24.9 ×10⁻⁶ cm/s. The same compound displayed a solubility at 1 h in series [6] of 95 µM (≈ 41.6 µg/mL).
